Screening data from PubChem BioAssay.
BB579 growth dn: chemicals that inhibit yeast BB579 growth in restrictive medium (lifespan-shortening candidates); S. cerevisiae BB579 growth, OD615, 48 h; inhibition, % at 10 µM; 0.51% of 140,000 active; AID 804;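 active = inhibition above a set limit, 3 SD over the mean compound inhibition, cut at about 44% in these data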
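System: Saccharomyces cerevisiae DeaD strain BB579, replicative lifespan model yeast. Buffer or medium: restrictive glucose-based CSMM-D medium. Doses: one dose, 10 µM compound with 0.25% DMSO. Timing: 4 h preincubation and 48 h exposure at 30 °C. Detection: turbidity as optical density at 615 nm. Benchmarks: amphotericin B 10 µg/mL, positive.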
Yeast lifespan up: yeast lifespan extension; inhibition of the nicotinamide effect, % at 10 µM; S. cerevisiae growth with nicotinamide, OD615; deaD strain in restrictive glucose medium; AID 775; 0.68% of 130,000 active;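 active = inhibition above a set limit, placed 3 SD over the median of all compounds, cut at about 26% in these data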
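assay system = DeaD-strain S. cerevisiae | measured by = absorbance at 615 nm | probe or stimulus = nicotinamide 1.5 mM | buffer or medium = CSMM-D glucose medium, restrictive | times = 48 h at 30 °C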
PostGolgi ctrl: yeast control strain growth, post-Golgi counter-screen; inhibition, % at 10 µM; AID 738; efflux-deficient yeast background strain, growth absorbance A615, 16 h; 5% of 98,000 active
PostGolgi yeast: growth inhibition of a yeast mutant, post-Golgi transport screen; AID 739; inhibition, % at 10 µM; 0.9% of 98,000 active; post-Golgi transport phenotypic cell assay;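 also: yeast cells grown in 1536-well plates; yeast grown about 18 h at 30C before absorbance read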
Hits are given with their value; 0 = inactive; - = not tested or not shown. The full list was thinned out, with hits kept by preference. Rule as the data show it, unless noted: active = inhibition above about 30%; inactive = the rest.

SMILES	BB579 growth dn	Yeast lifespan up	PostGolgi ctrl	PostGolgi yeast
COC(=O)C1=C(SC)N(c2ccc(OC)cc2)C(c2ccccc2)CC1=O (configuration not stated)	0	0	-	-
COc1ccc([C@H]2[C@H](C(=O)OC(C)(C)C)N3N=Cc4ccccc4C3C23C(=O)c2ccccc2C3=O)cc1OC (some centres not stated)	0	38	-	-
COc1cc(-c2nnc(SCC3(c4ccccc4)OCCO3)o2)cc(OC)c1OC	0	0	0	0
COc1ccc(-c2cc3nc(C)cc(N4CC(C)CC(C)C4)n3n2)cc1 (configuration not stated)	71	-	-	-
CC1CCC(NC(=O)c2ccc(/C=C3\Oc4ccccc4N(C)C3=O)cc2)CC1 (configuration not stated)	0	0	-	-
CCOC(=O)C1=C(CN2c3ccccc3CC2C)NC(=O)NC1c1ccccc1 (configuration not stated)	0	0	33.4	0
CCCN(CCC)C(=O)Cn1c2ccccc2c2nc(=O)cc(C)n21	0	0	0	0
S=c1[nH]nc(C23CC4CC(CC(C4)C2)C3)n1Cc1ccco1	0	0	44.9	0
CCC(=O)NC(=S)Nc1ccc(Cl)cn1	0	0	0	0
CC(C)(C)c1ccc(-c2n[nH]c(=S)n2C2CCCC2)cc1	0	0	59	0
Cc1ccc(Sc2nnc(Cc3ccccc3)c3ccccc23)cc1	0	0	34	0
CCCCc1nc(SCC(=O)Nc2ccc(S(N)(=O)=O)cc2)n[nH]1	0	0	0	0
CC(C)(C)NC(=O)c1cccc(NC(=O)c2cccc(O)c2)c1	0	0	0	0
Cc1nn(-c2ccccn2)c(C)c1Oc1ccccc1O	0	0	0	34
CCOC(=O)C1=C(SCC(=O)Nc2ccccc2)NC(=O)C(C#N)C12CCCCC2 (configuration not stated)	0	0	0	0
CCOC(=O)CC(NC(=O)C1c2ccccc2Oc2ccccc21)c1ccccc1Cl (configuration not stated)	0	0	-	-
Cc1nn(C(=O)c2ccco2)c(C)c1Sc1ccc(Cl)cc1	0	0	-	-
COc1ccc(S(=O)(=O)n2nc(-c3ccc(Cl)cc3)cc2N)cc1OC	0	0	31	0
COc1ccc(N(Cc2ccccc2)C(=O)c2ccccc2[N+](=O)[O-])cc1	0	0	0	0
CSc1nnc2n(Cc3ccccc3)c(=O)c3c4c(sc3n12)COC(C(C)C)C4 (configuration not stated)	0	0	0	0
CC1CCN(Cc2c(C#N)c3ccccc3n2C)CC1	0	0	0	0
N#CCCN(C(=O)CSc1nc(-c2ccccc2)cn1N)c1ccc(F)cc1	0	0	0	0
COc1ccc(Cc2nn3c(-c4ccccc4Br)nnc3s2)cc1	0	0	44.8	0
O=C(Cc1ccc(-c2ccccc2)cc1)NCCN1CCOCC1	0	0	0	0
Cc1c(Cl)c([N+](=O)[O-])nn1CC(=O)NC(C)C1CC2CCC1C2 (configuration not stated)	0	0	0	0
SMILES	BB579 growth dn	Yeast lifespan up	PostGolgi ctrl	PostGolgi yeast
O=C(NCc1ccc2c(c1)OCO2)c1ccc(COc2cccc(Cl)c2)o1	0	0	60	0
COCCNC(=O)CN1CCN(C(c2ccccc2)c2ccccc2)CC1	0	0	0	0
COc1ccc2c(c1)CCc1c(C(=O)N3CC4(C)CC3CC(C)(C)C4)noc1-2 (configuration not stated)	0	0	38	0
O=C(CCN1C(=O)c2ccccc2C1=O)NC(=S)Nc1ccccc1	0	0	-	-
O=C1c2ccccc2C(=O)N1CCc1nc(-c2ccc(Cl)cc2)no1	0	0	0	0
Cc1ccc2nc(NC(=O)CSc3nncc(=O)n3N)sc2c1	0	0	-	-
Cc1cc(N2CCN(C(=O)c3ccco3)CC2)n2ncc(-c3ccccc3)c2n1	98	0	102	101
COc1cccc(/C(O)=C2/C(=O)C(=O)N(CCN3CCOCC3)C2c2cccs2)c1 (configuration not stated)	0	0	0	0
CC1(C)C(C=C(Cl)Cl)C1C(=O)N1CCN(c2ccccc2)CC1 (configuration not stated)	0	0	70	0
O=C(Nc1cc(Cl)ccc1O)C1CCCO1 (configuration not stated)	0	0	37.7	0
Cc1cc(C)n(CC(O)Cn2c3ccc(Cl)cc3c3cc(Cl)ccc32)c(=O)n1 (configuration not stated)	0	0	99	99
COc1cnc(-c2ccccn2)nc1Oc1ccc(Cl)c2ccccc12	0	0	63	0
COc1ccc2c(CC(=O)Nc3ccc(OC)c(NS(=O)(=O)c4ccc(F)cc4)c3)coc2c1	0	0	0	0
C/C(=N\NC(=O)c1cccc(F)c1)c1ccc(Br)s1	0	0	0	0
O=C(O)COc1ccc(=O)n(-c2ccccc2)n1	0	0	0	0
Cc1cc(=O)n2c(-c3ccccc3C)n[nH]c2n1	0	0	0	31
CCC(C)n1c(-c2cccs2)nc2nc3ccccc3nc21 (configuration not stated)	0	0	35	0
CCOC(=O)CSc1nc(C)c2cc(OC)ccc2n1	0	0	0	0
Cc1cc(C)c2c(c1)-c1cc(C)nn1C(c1ccc3c(c1)OCO3)N2 (configuration not stated)	0	0	47	0
Cc1cc(C)c(C)c(OCCCCn2cnc3ccccc3c2=O)c1	0	0	37	0
CCCc1[nH][nH]c(=O)c1C(c1cccc(Cl)c1)C(C#N)C#N (configuration not stated)	0	0	0	0
Cc1ccc(SCc2cc(=O)n3ccsc3n2)c(C)c1	0	0	-	-
Cc1c(C(=O)OCC(=O)Nc2ccc3c(c2)OCO3)cccc1[N+](=O)[O-]	0	0	-	-
Cc1cccc(C)c1N1C(=O)C2ON(c3ccccc3)C(c3ccncc3)C2C1=O (configuration not stated)	0	0	91	102
O=C(O)c1ccccc1NC(=O)C1CCCO1 (configuration not stated)	0	0	0	0
SMILES	BB579 growth dn	Yeast lifespan up	PostGolgi ctrl	PostGolgi yeast
Brc1ccc2[nH]c3c(N4CCc5ccccc5C4)ncnc3c2c1	0	0	76	42
CN1CCN(/N=C/c2cccc(Cl)c2Cl)CC1	0	30	-	-
COC(=O)CSc1nc2ccccc2o1	0	0	0	0
CS(=O)(=O)c1nc(-c2ccccc2)cc(C(F)(F)F)n1	0	75	51	0
CNC(=O)c1csc(-c2ccc(C)cc2)n1	0	0	0	0
Clc1cc(Cl)cc(Nc2ncn[nH]2)c1	0	0	0	0
Cc1nn(Cc2ccccc2)c(N)c1-c1ccccc1	0	0	0	34.3
COc1cc(/C=N/NC(=O)c2ccncc2)ccc1OC(=O)c1ccc([N+](=O)[O-])cc1	0	44	0	0
CCc1ccc(S(=O)(=O)NCCc2csc(-c3ccccc3)n2)s1	0	0	42	0
CCOCCOC(=O)c1ccc(-n2cncn2)nc1	0	0	0	0
Cc1ccc(/C=C/C(=O)c2ccccc(=O)c2O)c(C)c1	99	0	-	-
O=C(NC(=S)Nc1ccccc1N1CCCCC1)c1ccco1	0	0	-	-
COc1ccccc1N1CCN(C(c2ccccc2Cl)c2nnnn2C(C)(C)C)CC1 (configuration not stated)	0	0	38	0
O=C1c2ccccc2C(=O)N1c1ncc(Cc2ccc(Cl)cc2)s1	0	47	-	-
O=C1/C(=C\c2ccco2)SC(=S)N1c1ccccc1	0	0	-	-
